Bioassay records (PubChem)
CHOP UPR activ: activators of apoptotic CHOP UPR arm, primary screen, cell-based, CHO-CHOP luciferase reporter, luminescence, uHTS; UPR activation; percent of tunicamycin response over DMSO baseline; activation, % at 10 µM; 330,000 compounds, 0.34% hits; AID 449763, 2010;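 active means at 10 µM dose, activation of 40% or more, normalized to positive control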;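 further: 100% = tunicamycin at 10 µg/mL and 0% = DMSO alone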
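Evaluation: % reporter activation, DMSO baseline versus tunicamycin full activation; System: CHO-CHOP luciferase reporter cell line; Input: 500 cells/well; Incubation: 6 h compound treatment, 37 °C; Measured by: Steady-Glo luciferase luminescence; Dosing: one dose, 10 µM in 0.5% DMSO; Buffer or medium: F12 medium, 10% FBS; Benchmarks: positive tunicamycin 10 µg/mL, negative DMSO alone.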
UBC13 polyUb: UBC13 polyubiquitin chain formation inhibitors, primary screen, biochemical, TR-FRET, uHTS | 330,000 compounds, 0.47% hits | Ubiquitin-conjugating enzyme E2 N (Homo sapiens), P61088 | inhibition, % at 20 µM | AID 485273, 2010; in the data active means inhibition above about 45%, passing the limit was not always enough; inconclusive means no clear call, values can overlap the other calls
XBP1 UPR activ: activators of adaptive XBP1 UPR arm, primary screen, cell-based, CHO-XBP1 luciferase reporter, luminescence, uHTS; AID 463104, 2010; IRE1-XBP1 UPR activation; percent of tunicamycin response, DMSO as zero; 330,000 compounds, 0.33% hits; activation, % at 20 µM;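 active means versus positive control, 20 µM dose yields 30% or more activation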;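 further: 100% = tunicamycin at 10 µg/mL and 0% = DMSO only wells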
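Material: IRE1-XBP1 luciferase reporter CHO line / Quantity: one thousand reporter cells per well / Buffer or medium: F12 with 10% serum / Compound: 20 µM single concentration, DMSO 1% / Times: 6 h treatment, 37 °C / Detection: Steady-Glo luciferase glow luminescence, 10 min after reagent addition / Benchmarks: tunicamycin high, DMSO low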
Mdm2-MdmX inh: inhibitors of human Mdm2-MdmX association, primary screen, cell-based, luminescence, split luciferase, SaOS-2, uHTS; SaOS-2 split-luciferase Mdm2/MdmX complementation; 330,000 compounds, 3% hits; Protein Mdm4 (Homo sapiens) + E3 ubiquitin-protein ligase Mdm2 (Homo sapiens), …; inhibition, % at 8 µM; AID 485346, 2010;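 active means inhibition of at least 50% at 8 µM in the primary screen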
Apaf1 inhib: inhibitors of human Apaf-1 apoptosome, primary screen, biochemical, DEVD-Rh110 fluorescence, uHTS; reconstituted apoptosome caspase-3 activity; AID 489030, 2010; inhibition, % at 20 µM; Apoptotic protease-activating factor 1 (Homo sapiens), O14727; 330,000 compounds, 0.71% hits; active means inhibition of at least 40% at 20 µM;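 further: plate controls were DMSO wells for no effect and DEVD-CHO caspase inhibitor wells for full effect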
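System: Apoptosome proteins | Medium: Hepes pH 7.5 with detergent and BSA | Also added: Cytochrome c trigger plus (Z-DEVD)2-Rh110 caspase-3 substrate | Incubation: 30 min compound preincubation, 50 min activation, room temperature | Detection: Rhodamine 110 fluorescence at Ex 480/Em 540 nm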
Mdm2-MdmX conf: Mdm2-MdmX complex disruptors, retested hits, confirmation, luminescence, single concentration | shares compounds with Mdm2-MdmX inh | Mdm2-MdmX binding, luminescent assay | inhibition, % at 8 µM | 10,000 compounds, 55% hits; in the data active means inhibition above about 40%
FLuc counter: full-length luciferase signal inhibition, confirmation, counter-screen for Mdm2/MdmX interaction inhibitor project, cell-based, single concentration, SaOS-2; inhibition, % at 8 µM; 6,200 compounds, 77% hits; SaOS-2 full-length luciferase counterscreen, luminescence; shares compounds with Mdm2-MdmX inh;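 active means mean inhibition at 8 µM reaching about 37%, which flags the compound as non-specific, limit read from the data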;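 further: p53-null SaOS-2 cells with luciferase driven by a doxycycline-inducible promoter; compound on cells about two nights before reading with doxycycline added after day one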
* marks the source's active call; other numbers are inactive results; ? = inconclusive; nt = no result shown. Shown are actives, neighbours in structure and some others; about 4.1% of the full set was active somewhere.

SMILES	CHOP UPR activ	UBC13 polyUb	XBP1 UPR activ	Mdm2-MdmX inh	Apaf1 inhib	Mdm2-MdmX conf	FLuc counter
COc1ccc(OC)c(/C=N/NC(=O)c2cccc3ccccc23)c1	2	-1	-3	27	-6	nt	nt
O=C(CCl)N1CCN2C(=O)c3ccccc3C12c1ccc(Cl)cc1 (stereo unspecified)	-1	-3	-10	100*	12	48*	28
NC(=O)[C@H]1CC2(CC(c3cccc(NC(=O)COc4ccc(Cl)cc4)c3)=NO2)CN1C(=O)CC(c1ccccc1)c1ccccc1 (stereo partly specified)	11	-42	5	54*	14	24	nt
C[C@H](CO)N1C[C@H](C)[C@@H](CN(C)C(=O)Nc2ccccc2)Oc2ccc(NC(=O)Nc3ccccc3)cc2C1=O	-1	-5	0	9	13	nt	nt
COc1ccc2[nH]c3c(c2c1)CCNC3=O	-1	8	-2	71*	1	48*	34
CCCOc1ccc(-c2c(=O)n(OCc3ccc([N+](=O)[O-])cc3)c3ccccc3[n+]2[O-])cc1	1	2	10	43	0	nt	nt
COc1ccc(C=C2C=C(C(C)(C)C)C(=O)C(C(C)(C)C)=C2)cc1OC	-12	-8	-14	100*	9	18	nt
COc1ccc(N(C)S(=O)(=O)c2ccc3c(c2)NC(=O)CO3)c(OC)c1	0	0	0	21	3	nt	nt
COc1ccc(-n2c3c(c(=O)[nH]c2=O)C(NC(=O)c2ccncc2)(C(F)(F)F)C(=O)N3)cc1 (stereo unspecified)	2	6	-3	-12	-2	nt	nt
O=C(COc1ccc(S(=O)(=O)N2CCOCC2)cc1)Nc1ccc(Cl)c(C(F)(F)F)c1	1	4	-5	61*	6	43*	65*
CCOCCCNC(=S)Nc1ccc2nc(N3CCOCC3)cc(C)c2c1	0	-3	-1	-13	-1	nt	nt
COc1cccc(N2CCN(S(=O)(=O)c3cc4c(cc3C)N(C)CCO4)CC2)c1	4	-1	-2	17	26	nt	nt
CCOC(=O)N1CCN(C(=O)CSCC(=O)Nc2nc(-c3ccc(-c4ccccc4)cc3)cs2)CC1	10	3	6	-77	31	nt	nt
COc1ccc(CNC(=O)c2ccccc2NC(=O)C2=CSCCO2)c(OC)c1	-1	4	-3	17	4	nt	nt
COc1ccc(OC)c(NC(=O)CN2CCc3ccccc3C2)c1	0	0	-1	5	14	nt	nt
CC(NC(=S)NC1CCCCC1)c1ccc(C(C)(C)C)cc1 (stereo unspecified)	5	-8	-3	67*	7	24	nt
Cn1c(=O)c2c(ncn2CC(=O)N/N=C/c2ccc(Br)s2)n(C)c1=O	-2	1	1	5	2	nt	nt
COc1ccc(C2CC(=O)N(C)c3ccccc3S2)cc1OC (stereo unspecified)	8	-4	4	53*	0	34	nt
COCCn1nnnc1C(C(C)C)N(Cc1cccnc1)Cc1ccccc1Cl (stereo unspecified)	-1	-6	-4	65*	16	4	nt
Cc1ccc(NC(=O)CSc2nc3ccccc3c(=O)n2CCCN2CCCCC2)cc1C	1	19	-2	75*	55*	40*	62*
CSc1nc(C2CC2)cc(-c2cccs2)c1C#N	0	4	7	88*	7	79*	79*
COCCN(CCOC)S(=O)(=O)c1ccc(C(=O)Nc2nc(-c3ccccc3)c(C(=O)c3ccccc3)s2)cc1	6	-11	0	-24	-2	nt	nt
CCOc1ccc(-n2c(C)c(C(C)=O)c3cc(O)ccc32)cc1	-1	3	-2	53*	-2	56*	31
CC1=Nc2cc(C(=O)NCCCOC(C)C)ccc2Sc2ccc(C)cc21	-1	19	7	63*	-16	52*	81*
CN1CCN(CCCNC(=S)Nc2ccc(F)c(Cl)c2)CC1	-1	-2	0	-8	-16	nt	nt
SMILES	CHOP UPR activ	UBC13 polyUb	XBP1 UPR activ	Mdm2-MdmX inh	Apaf1 inhib	Mdm2-MdmX conf	FLuc counter
Cc1c(C(=O)Nc2cc(S(=O)(=O)N3CCOCC3)ccc2N2CCN(C)CC2)oc2ccccc12	-1	19	4	56*	18	39	65*
CC(=O)N/C(=N\c1nc(C)cc(C)n1)Nc1ccc2ccccc2c1	1	10	-4	74*	24	72*	62*
O=C(Nc1cccnc1)c1ccc([N+](=O)[O-])s1	-1	-20	-1	52*	8	25	nt
C[C@@H](NC(=O)c1[nH]cnc1C(=O)Nc1ccc(Cl)cc1)c1ccccc1	3	-8	-2	60*	19	45*	62*
O=C(Nc1cccc(Cl)c1)Nc1cc(S(=O)(=O)N2CCCCC2)ccc1Cl	15	-13	16	89*	5	91*	51*
CCCC(=O)NC(c1ccc2c(c1)OCO2)c1cc(Cl)c2cccnc2c1O (stereo unspecified)	0	-11	3	76*	9	72*	21
O=[N+]([O-])/C=C/c1cn(Cc2ccc(Cl)cc2)c2ccccc12	7	13	1	26	6	nt	nt
COc1cccc(CCN2CCC(CNS(=O)(=O)c3cc(-c4cc(C)no4)ccc3C)CC2)c1	3	11	2	55*	6	50*	67*
Cc1ccc(-n2c(SCC(=O)N/N=C/c3c(C)nn(-c4ccccc4)c3C)nc3ccccc3c2=O)cc1	4	0	2	66*	9	47*	68*
COc1ccc2c(c1)c1ncn(CCN3CCCC3)c(=O)c1n2C	-2	1	4	13	7	nt	nt
O=[N+]([O-])c1cc(/C=N/O)ccc1Oc1cccc(Cl)c1	1	3	2	5	4	nt	nt
CC1C(c2ccccc2)N(C)C(c2ccccc2)C(C)C1(O)C#Cc1ccccc1 (stereo unspecified)	-1	0	2	71*	17	25	nt
COc1ccc(OC)c(Nc2ncnc3ccc(Br)cc23)c1	0	2	1	51*	1	35	nt
